STAT3 act-1: activators of IL-6 induced STAT3 signaling. U3A cells, IL-6 STAT3-luciferase reporter, luminescence; 100% = signal with IL-6 EC80 alone. activation (% of control), % at 5.6 µM. actives 0.91% (n = 190,000). AID 871;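 active = activation above the screen-wide mean of compound activation plus 3 SD, cut at about 130% in these data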;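 note: 0% = background luminescence of wells with medium and substrate only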
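Material: STAT3-luciferase reporter U3A cells. Controls: IL-6-treated wells, 100% activation. Read-out: % activation versus median of IL-6-stimulated wells. Probe or stimulus: IL-6 stimulus at 33 ng/mL final. Timing: compound 1 h, then IL-6 6 h at 37 °C. Signal: reporter luminescence signal.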
TNF death inh: TNF-alpha cell death inhibition in Jurkat FADD-/- cells | AID 463075 | actives 0.068% (n = 220,000) | activation (protection from cell death), % at 10 µM | Jurkat FADD-/- TNF necroptosis rescue, ATP luminescence, 24 h; 0 = TNF only, 100 = no-TNF cells;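 active = activation, meaning protection from cell death, of at least 50% relative to plate controls; inactive = activation below 50%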;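 note: necroptosis triggered by 40 ng/mL TNF-alpha added together with compound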
STAT3 inh: STAT3 signaling inhibition | U3A cells, IL-6 STAT3-luciferase reporter, luminescence; host cell line lacks STAT1 | inhibition, % at 5.5 µM | AID 862 | actives 0.89% (n = 190,000);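 active = inhibition above the mean inhibition across all screened compounds plus 3 SD, cut at about 44% in these data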;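 note: 0% = DMSO only wells and 100% = 100 µM nifuroxazide control wells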
zVAD death inh: L929 zVAD cell death inhibition; AID 1377; actives 0.38% (n = 220,000); L929 zVAD necroptosis rescue, ATP luminescence, 24 h; with zVAD 60 µM; viability rescue, % at 10 µM;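 active = activation, scaled between plate controls, above about 75%, limit read from the data; inactive = activation under that limit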;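 note: 0% = zVAD with DMSO and 100% = DMSO alone without zVAD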
STAT1 inh: reduces IFN-gamma driven STAT1 reporter signal. NIH 3T3 STAT1-luciferase reporter, luminescence. inhibition, % at 5.5 µM. actives 0.35% (n = 200,000);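 active = inhibition above a set limit, the mean inhibition across all tested compounds plus 3 SD, cut at about 34% in these data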;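 note: 0% = IFN-gamma with DMSO and 100% = IFN-gamma with 300 µM nifuroxazide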
STAT3 act-2: confirmation of STAT3 signaling activators; actives 64% (n = 1,200); potentiation (% of control), % at 5.7 µM; U3A STAT3-luciferase reporter, IL-6 potentiation, luminescence; U3A cells lack STAT1; 100 means same as IL-6 alone; shares compounds with STAT3 act-1;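 active = percent activation of the STAT3 luciferase reporter above a set limit taken from the earlier primary screen, cut at about 130% in these data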;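 note: 0% = background signal of medium plus substrate and 100% = median of IL-6 with DMSO wells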
NFkB act STAT3ct: NF-kappaB activation in STAT3 activator counter-screen; shares compounds with STAT3 act-1; human cells, NF-kappaB reporter activation; activation (% of control), % at 5.7 µM; actives 11% (n = 1,200); AID 1309; in the data active = activation above about 120%;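 note: reporter induced by TNF-alpha stimulation; 100% = median of stimulated DMSO wells and 0% = no signal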
STAT1 act STAT3c: activates STAT1, counter-screen to STAT3 activators; shares compounds with STAT3 act-1; NIH 3T3 STAT1-luciferase reporter, IFN-gamma, luminescence; activation (% of control), % at 5.7 µM; actives 13% (n = 1,200); AID 1318;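 active = activation above the solvent-only control well mean plus 3 SD, set per screening run, cut at about 120% in these data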;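 note: 100% = IFN-gamma with DMSO median signal so 100% means no change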
Active calls of the source: *; x = not tested or not shown. Most compounds without a hit are left out; they make up all but 2.1% or so of the library.

SMILES	STAT3 act-1	TNF death inh	STAT3 inh	zVAD death inh	STAT1 inh	STAT3 act-2	NFkB act STAT3ct	STAT1 act STAT3c
COc1ccc(/C=N/NC(=S)NCC2CCCO2)cc1 (centres undefined)	x	1	x	-1	x	x	x	x
CCc1nc(NCCN2CCOCC2)c(C#N)c2c1CCCC2	96	1	8	0	-2	x	x	x
O=C(c1cccs1)N1CCc2c([nH]c3ccccc23)C1c1ccc(Cl)cc1 (centres undefined)	102	-9	2	0	-7	x	x	x
c1ccc2c(c1)CCCN2Cc1nnc2n1CCCCC2	140*	1	-45	0	-3	120	100	98
CCOc1ccc(S(=O)(=O)Nc2ccc3c(c2)OCO3)c2cccnc12	104	0	0	2	7	x	x	x
Cn1c(SCc2nc3ccccc3s2)nnc1-c1cccs1	123	-1	-23	-1	-3	x	x	x
O=C(CCl)N1CCN2C(=O)c3ccccc3C12c1ccc(Cl)cc1 (centres undefined)	106	-15	3	54	5	x	x	x
CCOc1ccc(/C=C/C(=O)CCC(=O)O)cc1	107	1	-3	0	-32	x	x	x
Cc1ncsc1C(=O)Nc1nc2c(s1)CCCC2	87	-6	18	0	-59	x	x	x
O=C(COC(=O)c1ccc(S(=O)(=O)NCc2ccco2)cc1)Nc1ncc(Cl)cc1Cl	112	2	-17	2	1	x	x	x
COc1cccc(/C=N/Nc2nc3ccccc3[nH]2)c1OC	x	12	x	7	x	x	x	x
COc1ccc2c(c1)CC/C(=C\Nc1ccc3c(c1)OCO3)C2=O	75	-3	29	0	-32	x	x	x
CC(C)=C1C2C=CC1C(C(=O)Nc1cccc(C)c1)C2C(=O)O (centres undefined)	160*	-1	-65	0	4	145*	100	97
C/C(=N/NS(=O)(=O)c1ccc(Br)cc1)c1ccc(C)o1	101	2	2	0	7	x	x	x
Cc1ccc(-c2csc3ncnc(SCC(=O)Nc4nnc(C)s4)c23)cc1	111	-1	-7	1	4	x	x	x
CCOC(=O)CSc1nc(-c2ccccc2)nc2c1oc1ccccc12	137*	-1	-37	0	8	134*	111	94
CC(=O)c1c(C)[nH]c(C(=O)Nc2nc(-c3ccc(Cl)cc3)cs2)c1C	102	1	2	0	-1	x	x	x
Cc1nn2c(-c3ccccc3)nnc2c2ccccc12	170*	-5	-79	0	-8	143*	117	115
C=CCNc1sc(C(=O)c2ccccc2)c(N)c1-c1nc2ccccc2s1	143*	-3	-53	2	3	124	110	104
COc1ccc(CC(=O)Nc2ccc(-c3noc(COc4ccccc4C)n3)cc2)cc1	91	2	15	1	4	x	x	x
C/C(=N\NC(=O)c1ccncc1)c1cccs1	97	-1	12	0	-25	x	x	x
O=C(O)CCC(=O)Nc1ccc(Sc2ccc([N+](=O)[O-])cc2)cc1	99	2	-2	1	-6	x	x	x
CCn1c(=O)c(C(=O)NCCc2ccccc2)c(O)c2ccccc21	137*	-1	-38	0	-1	134*	106	100
Oc1ccc2ccccc2c1/C=N/c1nc2c(s1)CCCC2	154*	-10	-65	-1	-2	136*	104	94
Cc1csc2nc(CNC(=O)CCC(=O)O)cn12	113	1	-16	1	-2	x	x	x
CNc1nc(-c2c[nH]c3ccccc23)cs1	161*	-5	-60	1	6	152*	100	95
O=C(CCCn1cnc([N+](=O)[O-])n1)Nc1cccc2ccccc12	138*	2	-35	0	-6	128	102	106

Source: PubChem BioAssay
